≈ marks a conversion by molar mass, not a printed value.
How the values were obtained:
Staphylococcus aureus = assay: Antibacterial activity against Staphylococcus aureus ATCC 25923 after 16 to 18 hrs by agar dilution method; format: functional
Summary of the method: (§1)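 Agar dilution MIC following CLSI guidance. E. faecalis was grown on Brain–Heart Infusion agar and the other strains on Mueller Hinton agar. Compounds were diluted in DMSO or 0.1 M NaOH in twofold steps to give final concentrations of 0.06–128 µg/mL. Inocula of 10^4 cfu/spot were incubated 16–18 h at 36 °C in ambient air. MIC was taken as the lowest concentration preventing visible growth.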

Enterococcus faecalis = assay: Antibacterial activity against Enterococcus faecalis ATCC 29212 after 16 to 18 hrs by agar dilution method; format: functional; summary of the method: as §1
Bacillus subtilis = assay: Antimicrobial activity against Bacillus subtilis ATCC 6633 after 16 to 18 hrs by agar dilution method; format: functional
Summary of the method: (§2)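 Agar dilution MIC per CLSI on Mueller Hinton agar. Stocks were diluted in DMSO or 0.1 M NaOH as a twofold series, with final concentrations 0.06–128. Plates were spotted at 10⁴ cfu/spot and incubated in ambient air at 36 °C for 16–18 h. MIC was the lowest concentration that prevented visible growth.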

Serratia marcescens = assay: Antibacterial activity against Serratia marcescens ATCC 27117 after 16 to 18 hrs by agar dilution method; format: functional; summary of the method: as §2
[1] = tested on: Staphylococcus epidermidis; assay: Antibacterial activity against Staphylococcus epidermidis ATCC 12228 after 16 to 18 hrs by agar dilution method; format: functional; summary of the method: as §1
SH-SY5Y [2] = assay: Cell viability of human SH-SY5Y cells at 0.1 uM after 24 hrs by MTS assay; format: functional
Summary of the method: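 SH-SY5Y cells were grown in 1:1 EMEM/F12K with 10% heat-inactivated FBS at 37 °C and 5% CO₂. One day after plating, cells were pretreated with compound for 2 h, then exposed to hydrogen peroxide for 24 h. MTS reagent was added for 3 h at 37 °C and OD read at 490 nm. Viability is % of control, from at least two independent experiments in triplicate.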

Rattus norvegicus [3] = assay: Cardioprotective effect in Sprague-Dawley rat myocardial infarction model assessed as reduction of infract area in heart at 0.001 mg/kg, ip; format: functional; design: scale not given: the % may be the effect or the level left; settings: route intraperitoneal
Summary of the method: (§3)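 Male Sprague–Dawley rats (260–290 g) were anesthetized with ketamine ([…]) and xylazine (5 mg/kg). A single ip dose was given 1 h before regional myocardial ischemia (30 min), followed by 3 h reperfusion. After 1% Evans blue, the left ventricle was cut into two slices and stained with TTC. Infarct size was expressed as % of area at risk versus vehicle, using Student's t-test (P < 0.05).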

Rattus norvegicus [4] = assay: Antiischemic effect in Sprague-Dawley rat focal ischemic sroke model assessed as reduction of infract size in brain at 0.01 mg/kg, ip after 24 hrs under post-ischemic conditions; design: scale not given: the % may be the effect or the level left; settings: route intraperitoneal
Rattus norvegicus [5] = assay: Cardioprotective effect in Sprague-Dawley rat myocardial infarction model assessed as reduction of infract area in heart at 0.1 mg/kg, ip; format: functional; design: scale not given: the % may be the effect or the level left; settings: route intraperitoneal; summary of the method: as §3
Rattus norvegicus [6] = assay: Cardioprotective effect in Sprague-Dawley rat myocardial infarction model assessed as reduction of infract size in heart at 0.001 mg/kg, ip; format: functional; design: scale not given: the % may be the effect or the level left; settings: route intraperitoneal; summary of the method: as §3
Rattus norvegicus [7] = assay: Antiischemic effect in Sprague-Dawley rat focal ischemic sroke model assessed as reduction of infract size in brain at 0.01 mg/kg, ip after 24 hrs under pre-ischemic conditions; format: functional; design: scale not given: the % may be the effect or the level left; settings: route intraperitoneal
Summary of the method: (§4)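 Rat MCAO with 2 h ischemia and 22 h reperfusion, pre-ischemic regimen. Compound was given ip three times: 3 h and 1 h before, and 1 h after, MCA occlusion. Brains were removed 24 h after ischemia, cut into seven slices, and stained with TTC. Infarct volume was measured by computer-assisted planimetry and expressed as % reduction versus vehicle-treated rats.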

Enterobacter cloacae = assay: Antibacterial activity against Enterobacter cloacae ATCC 13047 after 16 to 18 hrs by agar dilution method; format: functional
Rattus norvegicus [8] = assay: Antiischemic effect in Sprague-Dawley […] sroke model assessed as reduction of infract size in brain at 0.1 mg/kg, ip after 24 hrs under pre-ischemic conditions; format: functional; design: scale not given: the % may be the effect or the level left; settings: route intraperitoneal; summary of the method: as §4
Escherichia coli = assay: Antibacterial activity against Escherichia coli ATCC 25922 after 16 to 18 hrs by agar dilution method; format: functional; summary of the method: as §1
Rattus norvegicus [9] = assay: Cardioprotective effect in Sprague-Dawley rat myocardial infarction model assessed as reduction of infract area in heart at 0.01 mg/kg, ip; format: functional; design: scale not given: the % may be the effect or the level left; settings: route intraperitoneal; summary of the method: as §3
SH-SY5Y [10] = assay: Enhancement of cell viability of human SH-SY5Y cells at 0.1 uM after 24 hrs by MTS assay relative to control; format: functional
Summary of the method: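 SH-SY5Y neuroblastoma cells were grown in 1:1 EMEM/F12K with 10% heat-inactivated FBS at 37 °C, 5% CO2. After 1 day, cells were pretreated with compound at 0.1 µM for 2 h, then exposed to 200 µM H2O2 for 24 h. Viability was read by MTS (3 h, 37 °C, OD 490 nm) as a percentage of control. At least two independent experiments, each in triplicate.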

Rattus norvegicus [11] = assay: Antiischemic effect in Sprague-Dawley rat focal ischemic sroke model assessed as reduction of infract size in brain at 0.001 mg/kg, ip after 24 hrs under pre-ischemic conditions; format: functional; design: scale not given: the % may be the effect or the level left; settings: route intraperitoneal; summary of the method: as §4
Rattus norvegicus [12] = assay: Cardioprotective effect in Sprague-Dawley rat myocardial infarction model assessed as reduction of infract size in heart at 0.01 mg/kg, ip; format: functional; design: scale not given: the % may be the effect or the level left; settings: route intraperitoneal; summary of the method: as §3

Compound	MIC (Staphylococcus aureus) [µg/mL]	MIC (Enterococcus faecalis) [µg/mL]	MIC (Bacillus subtilis) [µg/mL]	MIC (Serratia marcescens) [µg/mL]	MIC [1] [µg/mL]	Activity (SH-SY5Y [2]) [%]	also measured
O=C(O)c1cn(C2CC2)c2cc(N3CCNCC3)c(F)cc2c1=O [CIPROFLOXACIN]	2 (≈ 6.04 µM)	2 (≈ 6.04 µM)	1 (≈ 3.02 µM)	0.125 (≈ 0.377 µM)	1 (≈ 3.02 µM)	46.5	
Cc1c(C(=O)O)c(=O)c2cc(F)c(N3CCNCC3)cc2n1C1CC1						49.9	
O=C(O)c1cn(C2CC2)c2cc(N3CCCCC3)c(F)cc2c1=O						44.1	
O=C(O)c1cn(C2CC2)c2ccc(F)cc2c1=O						45.1	
O=C(O)c1cn(C2CC2)c2cc(N3CCNCC3)ccc2c1=O	32 (≈ 102 µM)	64 (≈ 204 µM)	8 (≈ 25.5 µM)	4 (≈ 12.8 µM)	16 (≈ 51.1 µM)	61.7	Activity (Rattus norvegicus [3]): 62.1%; Activity (Rattus norvegicus [4]): 8.9%; Activity (Rattus norvegicus [5]): 78.3%; Activity (Rattus norvegicus [6]): 14.2%; Activity (Rattus norvegicus [7]): 32.1%; MIC (Enterobacter cloacae): 1 µg/mL (≈ 3.19 µM); Activity (Rattus norvegicus [8]): 5.3%; MIC (Escherichia coli): 0.5 µg/mL (≈ 1.6 µM); Activity (Rattus norvegicus [9]): 53.1%; Activity (SH-SY5Y [10]): 42%; Activity (Rattus norvegicus [11]): 9.6%; Activity (Rattus norvegicus [12]): 26.6%
O=C(O)c1cn(C2CC2)c2ccccc2c1=O						39	
O=C(O)c1cn(C2CC2)c2cc(C3CCNCC3)c(F)cc2c1=O						42.4	
O=c1ccn(C2CC2)c2cc(N3CCNCC3)c(F)cc12	16 (≈ 55.7 µM)	8 (≈ 27.8 µM)	8 (≈ 27.8 µM)	1 (≈ 3.48 µM)	8 (≈ 27.8 µM)	57.4	MIC (Enterobacter cloacae): 0.5 µg/mL (≈ 1.74 µM); MIC (Escherichia coli): < 0.12 µg/mL; Activity (SH-SY5Y [10]): 33%
O=C(O)c1cn(C2CC2)c2cc(N3CCNCC3)c(F)cc2c1=S						27.1	
